ChEMBL document CHEMBL4330056, “Synthesis and Cytotoxic and Antiviral Profiling of Pyrrolo- and Furo-Fused 7-Deazapurine Ribonucleosides” (J Med Chem, 2018)
Calls of active or inactive are those of the source. The calls are words filed in the database; no cut-off is given here.

Tests used:
HCT-116 = experiment: Antiproliferative activity against human HCT116 cells after 3 days by MTS assay; type: functional, cell-based; conditions: HCT-116, 72 h
MRC5 = experiment: Antiproliferative activity against human MRC5 cells after 3 days by MTS assay; conditions: MRC5, 72 h
CCRF-CEM [1] = experiment: Induction of cell cycle arrest in human CCRF-CEM cells assessed as accumulation at G2/M phase at IC50 concentration after 24 hrs by propidium iodide-staining based flow cytometry (reference value: 19.22%); type: functional
CCRF-CEM [2] = experiment: Induction of cell cycle arrest in human CCRF-CEM cells assessed as accumulation at subG1 phase at 5 times IC50 concentration after 24 hrs by propidium iodide-staining based flow cytometry (reference value: 3.45%); type: functional
HL-60 = experiment: Antiproliferative activity against human HL60 cells after 72 hrs by XTT assay; type: functional, cell-based; conditions: HL-60, 72 h
U2OS = experiment: Antiproliferative activity against human U2OS cells after 3 days by MTS assay; type: functional, cell-based; conditions: 72 h
K562 = experiment: Antiproliferative activity against human K562 cells after 3 days by MTS assay; type: functional, cell-based; conditions: K562, 72 h
CCRF-CEM [3] = experiment: Induction of cell cycle arrest in human CCRF-CEM cells assessed as accumulation at S phase at IC50 concentration after 24 hrs by propidium iodide-staining based flow cytometry (reference value: 41.08%); type: functional
[4] = Chemical stability of the compound assessed as compound remaining after 15 mins relative to control; type: physicochemical; conditions: read-out: Stability
CCRF-CEM [5] = experiment: Induction of cell cycle arrest in human CCRF-CEM cells assessed as accumulation at S phase at 5 times IC50 concentration after 24 hrs by propidium iodide-staining based flow cytometry (reference value: 41.08%); type: functional
HepG2 = experiment: Antiproliferative activity against human HepG2 cells after 72 hrs by XTT assay; type: functional, cell-based; conditions: HepG2, 72 h
[6] = Metabolic stability in human liver microsomes assessed as compound remaining at 5 umol/L after 15 mins relative to control; type: ADME, Microsome; conditions: read-out: Stability
Method in brief: (§1)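 Human microsomal fraction; percent compound remaining over time.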

[7] = Antiproliferative activity against human CEM-DNR-bulk cells after 3 days by MTS assay; conditions: 72 h
CCRF-CEM [8] = experiment: Inhibition of mitosis in human CCRF-CEM cells assessed Ser10 H3 phosphorylation positive cells at 5 times IC50 concentration after 24 hrs by flow cytometry relative to total cell population (reference value: 1.36%); type: functional; design: scale not given: the % may be the effect or the level left
[9] = Cytotoxicity against human Hep2 cells assessed as reduction in cell viability after 3 days by CellTiter-Glo assay; type: cell-based; conditions: HEp-2 cells
[10] = Chemical stability of the compound assessed as compound remaining after 120 mins relative to control; type: physicochemical; conditions: read-out: Stability
[11] = Stability in human plasma assessed as compound remaining at 3.3 umol/L after 30 mins by RF-MS analysis relative to control; type: ADME, cell-free; conditions: read-out: Stability
[12] = Stability in human plasma assessed as compound remaining at 3.3 umol/L after 60 mins by RF-MS analysis relative to control; type: ADME, cell-free; conditions: read-out: Stability
[13] = Antiproliferative activity against human K562-TAX cells after 3 days by MTS assay; type: functional, cell-based; conditions: 72 h
A549 = experiment: Antiproliferative activity against human A549 cells after 3 days by MTS assay; type: functional, cell-based; conditions: A549, 72 h
CCRF-CEM [14] = experiment: Inhibition of RNA synthesis in human CCRF-CEM cells assessed as RNA synthesis level at IC50 concentration after 24 hrs by BrU incorporation assay (reference value: 49.89%); type: functional; design: scale not given: the % may be the effect or the level left
Adenosine kinase = Adenosine kinase (Homo sapiens, UniProt P55263); experiment: Inhibition of recombinant human ADK using [3H]-adenosine as substrate after 20 mins by TLC scanner-based analysis relative to control
Method in brief: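 ADK inhibition: 50 μM adenosine substrate with 10 μM test compound and 97 ng enzyme, 20 min at 37 °C.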

Human alphaherpesvirus 1 = experiment: Antiviral activity against human herpesvirus 1 HF infected in African green monkey Vero cells assessed as inhibited virus-induced cytopathic effect incubated for 3 days by XTT assay; type: functional, organism-based
Human orthopneumovirus = experiment: Antiviral activity against Human respiratory syncytial virus A2 infected in Hep2 cells assessed as reduction in virus-induced cytopathic effect incubated for 4 days by CellTiter-Glo viability reagent based assay; type: functional, organism-based
CCRF-CEM [15] = experiment: Induction of cell cycle arrest in human CCRF-CEM cells assessed as accumulation at G0/G1 phase at 5 times IC50 concentration after 24 hrs by propidium iodide-staining based flow cytometry (reference value: 39.70%); type: functional
[16] = Stability in human plasma assessed as compound remaining at 3.3 umol/L after 120 mins by RF-MS analysis relative to control; type: ADME, cell-free; conditions: read-out: Stability
[17] = Chemical stability of the compound assessed as compound remaining after 30 mins relative to control; type: physicochemical; conditions: read-out: Stability
Coxsackievirus B3 = experiment: Antiviral activity against Human coxsackie B3 Nancy infected in human HeLa cells assessed as inhibited virus-induced cytopathic effect incubated for 2 days by XTT assay; type: functional, organism-based
CCRF-CEM [18] = experiment: Induction of cell cycle arrest in human CCRF-CEM cells assessed as accumulation at G0/G1 phase at IC50 concentration after 24 hrs by propidium iodide-staining based flow cytometry (reference value: 39.70%); type: functional
CCRF-CEM [19] = experiment: Inhibition of RNA synthesis in human CCRF-CEM cells assessed as RNA synthesis level at 5 times IC50 concentration after 24 hrs by BrU incorporation assay (reference value: 49.89%); type: functional; design: scale not given: the % may be the effect or the level left
[20] = Chemical stability of the compound assessed as compound remaining after 60 mins relative to control; type: physicochemical; conditions: read-out: Stability
dengue virus type 2 = experiment: Antiviral activity against Dengue virus 2 Thailand/16681/84 infected in African green monkey Vero cells assessed as inhibition of virus replication incubated for 3 days by fluorescence microscopy; type: functional, organism-based
CCRF-CEM [21] = experiment: Antiproliferative activity against human CCRF-CEM cells after 3 days by MTS assay; type: functional, cell-based; conditions: 72 h
BJ = experiment: Antiproliferative activity against human BJ cells after 3 days by MTS assay; conditions: 72 h
[22] = Effective permeability of the compound at 20 umol/L by PAMPA; type: ADME; conditions: 20 µM
Hepatitis C virus [23] = experiment: Antiviral activity against Hepatitis C virus genotype 1b infected in human Huh-luc replicon cells after 3 days by luciferase assay; type: functional, organism-based, Hepacivirus hominis; conditions: subtype 1b, 72 h
[24] = Protein binding in human plasma; type: ADME, cell-free; conditions: read-out: PPB (converted)
CCRF-CEM [25] = experiment: Inhibition of DNA synthesis in human CCRF-CEM cells assessed as DNA synthesis level at IC50 concentration after 24 hrs by BrdU incorporation assay (reference value: 43.39%); type: functional; design: scale not given: the % may be the effect or the level left
CCRF-CEM [26] = experiment: Inhibition of mitosis in human CCRF-CEM cells assessed Ser10 H3 phosphorylation positive cells at IC50 concentration after 24 hrs by flow cytometry relative to total cell population (reference value: 1.36%); type: functional; design: scale not given: the % may be the effect or the level left
CCRF-CEM [27] = experiment: Induction of cell cycle arrest in human CCRF-CEM cells assessed as accumulation at G2/M phase at 5 times IC50 concentration after 24 hrs by propidium iodide-staining based flow cytometry (reference value: 19.22%); type: functional
[28] = Metabolic stability in human liver microsomes assessed as compound remaining at 5 umol/L after 60 mins relative to control; type: ADME, Microsome; conditions: read-out: Stability; method in brief: as §1
Hepatitis C virus [29] = experiment: Antiviral activity against Hepatitis C virus genotype 2a infected in human Huh-luc replicon cells after 3 days by luciferase assay; type: functional, organism-based, Hepacivirus hominis; conditions: subtype 2a, 72 h
HeLa S3 = experiment: Antiproliferative activity against human HeLaS3 cells after 72 hrs by XTT assay; type: functional, cell-based; conditions: HeLa S3, 72 h

Adenosine kinase, sequence (P55263 whole entry): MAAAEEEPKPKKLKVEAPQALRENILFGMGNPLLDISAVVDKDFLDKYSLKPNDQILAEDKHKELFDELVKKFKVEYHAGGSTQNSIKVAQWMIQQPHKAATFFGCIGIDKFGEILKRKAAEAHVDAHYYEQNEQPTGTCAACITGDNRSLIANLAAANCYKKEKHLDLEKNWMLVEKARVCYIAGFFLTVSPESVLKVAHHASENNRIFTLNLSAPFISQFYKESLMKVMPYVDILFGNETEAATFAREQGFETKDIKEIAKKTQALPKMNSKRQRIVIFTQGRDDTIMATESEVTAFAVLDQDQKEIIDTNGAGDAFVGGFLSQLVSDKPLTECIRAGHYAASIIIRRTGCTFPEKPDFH

`Cc1ncnc2c1c1c(ccn1C)n2[C@@H]1O[C@H](CO)[C@@H](O)[C@H]1O` showed an IC50 (HCT-116) of 0.33 µM, an IC50 (MRC5) of 50 µM and an Activity (CCRF-CEM [1]) of 17.22%. For the same compound, the Activity (CCRF-CEM [2]) was 10.99%, the IC50 (HL-60) was 1.51 µM and the IC50 (U2OS) was 0.61 µM. It also gave an IC50 (K562) of 0.4 µM, an Activity (CCRF-CEM [3]) of 51.03% and a remaining at 0.25 h [4] of 98%. For the same compound, the Activity (CCRF-CEM [5]) was 52.19%, the IC50 (HepG2) was 1.13 µM and the remaining at 0.25 h, 5 µM [6] was 99%. It also gave an IC50 [7] of over 50 µM, an Activity (CCRF-CEM [8]) of 0.9% and a CC50 at 72 h [9] of over 44.4 µM. The remaining at 2 h [10] was 91%, the remaining at 0.5 h, 3.3 µM [11] was 83% and the remaining at 1 h, 3.3 µM [12] was 81%. The IC50 [13] was over 50 µM, the IC50 (A549) was 2.08 µM and the Activity (CCRF-CEM [14]) was 53.62%. The IC50 (Adenosine kinase) was over 10 µM, the Activity (Human alphaherpesvirus 1) was “inactive” and the Activity (Human orthopneumovirus) was “inactive”. The Activity (CCRF-CEM [15]) was 34.66%, the remaining at 2 h, 3.3 µM [16] was 79% and the remaining at 0.5 h [17] was 97%. The Activity (Coxsackievirus B3) was “inactive”, the Activity (CCRF-CEM [18]) was 31.75% and the Activity (CCRF-CEM [19]) was 35.91%. For the same compound, the remaining at 1 h [20] was 93%, the Activity (dengue virus type 2) was “inactive” and the IC50 (CCRF-CEM [21]) was 0.21 µM. For the same compound, the IC50 (BJ) was 3.91 µM, the “log(permeability)” value [22] was -6.87 and the EC50 (Hepatitis C virus [23]) was 0.19 µM. For the same compound, the fraction unbound [24] was 0.71, the Activity (CCRF-CEM [25]) was 48.49% and the Activity (CCRF-CEM [26]) was 1.06%. For the same compound, the Activity (CCRF-CEM [27]) was 13.14%, the remaining at 1 h, 5 µM [28] was 97% and the EC50 (Hepatitis C virus [29]) was 0.12 µM. It also gave an IC50 (HeLa S3) of 1.19 µM.
